Assay results as given in ChEMBL document CHEMBL1127745, “Synthesis, resolution, and SAR of (+/-)-2-amino-N-methyl-alpha-(3-methyl-2-thienyl)benzeneethanamine++ + and related analogs as noncompetitive NMDA antagonists with neuroprotective properties” (J Med Chem, 1994).

Key:
Mus musculus = test: Effective dose required for 50% inhibition of clonic seizures in mice induced by racemic NMDLA when administered intraperitoneally; format: functional; conditions: ip
How it was run: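 Swiss Webster mice, 10 per group, dosed ip with drug in distilled water 0.5 h before N-methyl-D,L-aspartic acid 350 mg/kg sc. Each mouse observed 30 min for clonic seizures lasting at least 3 s; protection means no seizure in that time. Controls received vehicle. ED50 taken at time of peak effect from three or more doses, Litchfield-Wilcoxon method.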

Glutamate NMDA receptor = test: Inhibition against NMDA receptor by displacement of [3H]TCP binding from rat cortical membranes; format: cell membranes, Membrane
Rattus norvegicus [1] = test: Percent change in reduction of photochemically induced cerebral focal ischemia in control and treated rat at 3 mg/kg intravenous dose; format: functional
How it was run: (§1)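 Male rats (300-350 g) under halothane (3 vol% induction, 1.2 vol% maintenance in O2). Rose Bengal (5 mg in 1 mL) infused through the femoral vein, then thrombotic focal cortical ischemia induced photochemically with light. Drug given iv 30 min after ischemia to groups of 5-7 rats. Infarct volume (mm3) measured by image analysis of cresyl violet-stained 20-µm sections.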

Rattus norvegicus [2] = test: Evaluated for reduction of NMDA-induced necrosis at 2.0 mg/kg intraperitoneal dose in rats.; format: functional
How it was run: (§2)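 Male Sprague-Dawley rats (280-310 g) under chloral hydrate (400 mg/kg ip). Unilateral dorsal hippocampal CA1 lesion made by stereotaxic infusion of NMDA 20 nmol over 5 min. Drugs given sc or ip 1 h before infusion. Brains perfusion-fixed at 7 days and cresyl violet-stained; lesion volume measured by image analysis. n = 4 per group, compared with control by t-test.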

Rattus norvegicus [3] = test: Evaluated for reduction of NMDA-induced necrosis volume at 2.0 mg/kg intraperitoneally dose in rats.; format: functional; conditions: route intraperitoneal; how it was run: as §2
Rattus norvegicus [4] = test: Evaluated for reduction of NMDA-induced necrosis volume at 7.0 mg/kg intraperitoneally dose in rats.; format: functional; conditions: route intraperitoneal; how it was run: as §2
Gerbillinae [5] = test: Percent reduction of carotid artery Carotid artery occlusion-induced hippocampal damage at 5 mg/kg intraperitoneal dose.; format: functional, Hippocampus
How it was run: (§3)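 Male Mongolian gerbils (65-75 g, n = 14-15) under halothane (2.6 vol% induction, 1.2 vol% maintenance in N2:O2 2:1). Forebrain ischemia by bilateral 5-min carotid occlusion with reperfusion. Drug given ip 15 min before or 15 min after occlusion. CA1 cell necrosis rated on a 0-4 scale (0 none to 4 all CA1 cells). Group means compared by t-test.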

Rattus norvegicus [6] = test: Evaluated for reduction of NMDA-induced necrosis at 0.7 mg/kg intraperitoneal dose in rats.; format: functional; how it was run: as §2
Rattus norvegicus [7] = test: Evaluated for reduction of NMDA-induced necrosis at 7.0 mg/kg intraperitoneal dose in rats.; format: functional; how it was run: as §2
Rattus norvegicus [8] = test: Reduction of photochemically induced cerebral focal ischemia in rat was evaluated by using compound at 3 mg/kg intravenous dose; format: functional; how it was run: as §1
Gerbillinae [9] = test: Carotid artery occlusion-induced hippocampal damage was evaluated by using compound 15 min before carotid occlusion at 5 mg/kg intraperitoneal dose.; format: functional, Hippocampus; how it was run: as §3
Rattus norvegicus [10] = test: Reduction of photochemically induced cerebral focal ischemia in rat was evaluated by using control at 3 mg/kg intravenous dose; format: functional; how it was run: as §1
Rattus norvegicus [11] = test: Evaluated for reduction of NMDA-induced necrosis volume at 0.7 mg/kg intraperitoneally dose in rats.; format: functional; conditions: route intraperitoneal; how it was run: as §2
Gerbillinae [12] = test: Carotid artery occlusion-induced hippocampal damage was evaluated by using control 15 min before carotid occlusion at 5 mg/kg intraperitoneal dose.; format: functional, Hippocampus; how it was run: as §3
Rattus norvegicus [13] = test: Evaluated for reduction of NMDA-induced necrosis at 30 mg/kg subcutaneous dose in rats.; format: functional; how it was run: as §2
Rattus norvegicus [14] = test: Evaluated for reduction of NMDA-induced necrosis at 100 mg/kg subcutaneous dose in rats.; format: functional; how it was run: as §2
Rattus norvegicus [15] = test: Evaluated for reduction of NMDA-induced necrosis volume at 100 mg/kg subcutaneous dose in rats.; format: functional; how it was run: as §2
Rattus norvegicus [16] = test: Evaluated for reduction of NMDA-induced necrosis volume at 30 mg/kg subcutaneous dose in rats.; format: functional; how it was run: as §2
Rattus norvegicus [17] = test: Percent change in reduction of photochemically induced cerebral focal ischemia in control and treated rat at 10 mg/kg intravenous dose; format: functional; how it was run: as §1
Gerbillinae [18] = test: Percent reduction Carotid artery occlusion-induced hippocampal damage at 30 mg/kg intraperitoneal dose.; format: functional, Hippocampus; how it was run: as §3
Rattus norvegicus [19] = test: Percent change in reduction of photochemically induced cerebral focal ischemia in control and treated rat at 0.3 mg/kg intravenous dose; format: functional; how it was run: as §1
Gerbillinae [20] = test: Carotid artery occlusion-induced hippocampal damage was evaluated 15 min after carotid occlusion 30 mg/kg intraperitoneal dose; format: functional, Hippocampus; how it was run: as §3
Gerbillinae [21] = test: Carotid artery occlusion-induced hippocampal damage was evaluated 15 min after carotid occlusion 10 mg/kg intraperitoneal dose; format: functional, Hippocampus; how it was run: as §3
Gerbillinae [22] = test: Percent reduction Carotid artery occlusion-induced hippocampal damage at 10 mg/kg intraperitoneal dose.; format: functional, Hippocampus; how it was run: as §3
Gerbillinae [23] = test: Carotid artery occlusion-induced hippocampal damage was evaluated by using compound 15 min before carotid occlusion at 30 mg/kg intraperitoneal dose; format: functional, Hippocampus; how it was run: as §3
Rattus norvegicus [24] = test: Reduction of photochemically induced cerebral focal ischemia in rat was evaluated at 10 mg/kg intravenous dose; format: functional; how it was run: as §1
Rattus norvegicus [25] = test: Reduction of photochemically induced cerebral focal ischemia in rat was evaluated at 3.0 mg/kg intravenous dose; format: functional; how it was run: as §1
Gerbillinae [26] = test: Percent reduction of carotid artery occlusion-induced hippocampal damage at 30 mg/kg intraperitoneal dose.; format: functional, Hippocampus; how it was run: as §3
Rattus norvegicus [27] = test: Reduction of photochemically induced cerebral focal ischemia in rat was evaluated at 1.0 mg/kg intravenous dose; format: functional; how it was run: as §1
Rattus norvegicus [28] = test: Percent change in reduction of photochemically induced cerebral focal ischemia in control and treated rat at 1.0 mg/kg intravenous dose; format: functional; how it was run: as §1
Gerbillinae [29] = test: Percent reduction Carotid artery occlusion-induced hippocampal damage at 50 mg/kg intraperitoneal dose.; format: functional, Hippocampus; how it was run: as §3
Gerbillinae [30] = test: Carotid artery occlusion-induced hippocampal damage was evaluated 15 min after carotid occlusion 50 mg/kg intraperitoneal dose; format: functional, Hippocampus; how it was run: as §3
Rattus norvegicus [31] = test: Reduction of photochemically induced cerebral focal ischemia in rat was evaluated at 0.3 mg/kg intravenous dose; format: functional; how it was run: as §1
Gerbillinae [32] = test: Carotid artery occlusion-induced hippocampal damage was evaluated by using compound 15 min before carotid occlusion at 30 mg/kg intraperitoneal dose.; format: functional, Hippocampus; how it was run: as §3
Rattus norvegicus [33] = test: Reduction of photochemically induced cerebral focal ischemia in rat was evaluated at 0.1 mg/kg intravenous dose; format: functional; how it was run: as §1
Gerbillinae [34] = test: Carotid artery occlusion-induced hippocampal damage was evaluated 15 min after carotid occlusion 60 mg/kg intraperitoneal dose; format: functional, Hippocampus; how it was run: as §3
Gerbillinae [35] = test: Carotid artery occlusion-induced hippocampal damage was evaluated 15 min before carotid occlusion at 30 mg/kg intraperitoneal dose.; format: functional, Hippocampus; how it was run: as §3
Rattus norvegicus [36] = test: Reduction of photochemically induced cerebral focal ischemia in rat was evaluated 10.0 mg/kg intravenous dose; format: functional; how it was run: as §1
Rattus norvegicus [37] = test: Reduction of photochemically induced cerebral focal ischemia in rat was evaluated at 20.0 mg/kg intravenous dose; format: functional; how it was run: as §1
Rattus norvegicus [38] = test: Percent change in reduction of photochemically induced cerebral focal ischemia in control and treated rat at 20 mg/kg intravenous dose; format: functional; how it was run: as §1
Rattus norvegicus [39] = test: Reduction of photochemically induced cerebral focal ischemia in rat was evaluated 3.0 mg/kg intravenous dose; format: functional; how it was run: as §1
Rattus norvegicus [40] = test: Percent change in reduction of photochemically induced cerebral focal ischemia in control and treated rat at 3.0 mg/kg intravenous dose; format: functional; how it was run: as §1
Gerbillinae [41] = test: Carotid artery occlusion-induced hippocampal damage was evaluated 15 min before carotid occlusion at 60 mg/kg intraperitoneal dose.; format: functional, Hippocampus; how it was run: as §3

Compound: Cc1ccsc1C(N)Cc1ccccc1N.Cl (stereo not given)
- ED50 (Mus musculus): 19 mg/kg
- IC50 (Glutamate NMDA receptor): 4000 nM

Compound: CNc1ccccc1CC(c1sccc1C)N(C)C (stereo not given)
- ED50 (Mus musculus): > 60 mg/kg

Compound: C[C@]12N[C@H](Cc3ccccc31)c1ccccc12 [DIZOCILPINE]
- Change (Rattus norvegicus [1]): -24%
- ED50 (Mus musculus): 0.38 mg/kg
- Reduction (Rattus norvegicus [2]): <94%
- Volume (Rattus norvegicus [3]): 0.01 µM
- Volume (Rattus norvegicus [4]): 0.0025 µM
- Reduction (Gerbillinae [5]): <22%
- Reduction (Rattus norvegicus [6]): <44%
- Reduction (Rattus norvegicus [7]): <98%
- Treated (Rattus norvegicus [8]): 52
- Treated (Gerbillinae [9]): 0.8
- Control (Rattus norvegicus [10]): 68
- Volume (Rattus norvegicus [11]): 0.1 µM
- Control (Gerbillinae [12]): 1.05

Compound: CCNC(Cc1ccccc1N)c1sccc1C.Cl (stereo not given)
- Reduction (Rattus norvegicus [13]): 67%
- ED50 (Mus musculus): 6.4 mg/kg
- IC50 (Glutamate NMDA receptor): 43 nM
- Reduction (Rattus norvegicus [14]): 95%
- Volume (Rattus norvegicus [15]): 0.0098 µM
- Volume (Rattus norvegicus [16]): 0.059 µM

Compound: CNc1ccccc1CC(NC)c1sccc1C.Cl (stereo not given)
- ED50 (Mus musculus): > 60 mg/kg
- IC50 (Glutamate NMDA receptor): 3800 nM

Compound: CNC(Cc1ccc(C(F)(F)F)cc1N)c1sccc1C (stereo not given)
- IC50 (Glutamate NMDA receptor): > 10000 nM

Compound: O=C(O)C1CN(CCCP(=O)(O)O)CCN1 (stereo not given)
- IC50 (Glutamate NMDA receptor): > 100000 nM

Compound: CNC(Cc1ccccc1N)c1ccc(C)s1 (stereo not given)
- ED50 (Mus musculus): > 60 mg/kg
- IC50 (Glutamate NMDA receptor): 5200 nM

Compound: CNC(Cc1ccc(Cl)cc1N)c1sccc1C.Cl (stereo not given)
- ED50 (Mus musculus): ≥ 60 mg/kg
- IC50 (Glutamate NMDA receptor): 18000 nM

Compound: CNC(Cc1ccccc1N)c1sccc1C.Cl (stereo in doubt; 3a)
- Change (Rattus norvegicus [1]): -16%
- ED50 (Mus musculus): 27.8 mg/kg
- Change (Rattus norvegicus [17]): 6%
- Reduction (Gerbillinae [18]): 26%
- Change (Rattus norvegicus [19]): 0%
- Treated (Gerbillinae [20]): 2.13
- Treated (Gerbillinae [21]): 2.8
- Reduction (Gerbillinae [22]): 2%
- Treated (Gerbillinae [23]): 0.3
- IC50 (Glutamate NMDA receptor): 350 nM
- Reduction (Rattus norvegicus [14]): 68%
- Treated (Rattus norvegicus [24]): 86
- Treated (Rattus norvegicus [25]): 63
- Reduction (Gerbillinae [26]): 75%
- Volume (Rattus norvegicus [15]): 0.057 µM
- Treated (Rattus norvegicus [27]): 57
- Change (Rattus norvegicus [28]): -27%
- Reduction (Gerbillinae [29]): 18%
- Treated (Gerbillinae [30]): 2.13
- Treated (Rattus norvegicus [31]): 72

Compound: CNC(Cc1cc(Cl)ccc1N)c1sccc1C (stereo not given)
- ED50 (Mus musculus): ≥ 30 mg/kg
- IC50 (Glutamate NMDA receptor): 25 nM

Compound: CNC(Cc1cc(Br)ccc1N)c1sccc1C (stereo not given)
- ED50 (Mus musculus): > 5 mg/kg
- IC50 (Glutamate NMDA receptor): 45 nM

Compound: CNC(Cc1ccccc1N)c1sccc1C.Cl (stereo in doubt; (+)3a)
- Treated (Gerbillinae [32]): 1.5
- Treated (Rattus norvegicus [33]): 59
- Change (Rattus norvegicus [19]): 13%
- IC50 (Glutamate NMDA receptor): 180 nM
- Reduction (Gerbillinae [26]): 51%
- Treated (Rattus norvegicus [27]): 67
- Change (Rattus norvegicus [28]): 14%

Compound: Cc1ccsc1C(Cc1ccccc1N(C)C)N(C)C (stereo not given)
- ED50 (Mus musculus): > 60 mg/kg
- IC50 (Glutamate NMDA receptor): 330 nM

Compound: CNC(Cc1ccccc1N)c1sccc1C.Cl (single isomer, unassigned; (-))
- Treated (Gerbillinae [34]): 3.3
- IC50 (Glutamate NMDA receptor): 57000 nM
- Treated (Gerbillinae [35]): 2.8
- Treated (Rattus norvegicus [36]): 93
- Reduction (Gerbillinae [26]): 32%
- Treated (Rattus norvegicus [37]): 79
- Change (Rattus norvegicus [38]): 13%
- Treated (Rattus norvegicus [27]): 66
- Treated (Rattus norvegicus [39]): 73
- Change (Rattus norvegicus [40]): 6%
- Change (Rattus norvegicus [28]): 7%
- Treated (Gerbillinae [41]): 0.9

Compound: CCCNC(Cc1ccccc1N)c1sccc1C.Cl (stereo not given)
- ED50 (Mus musculus): 14.1 mg/kg
- IC50 (Glutamate NMDA receptor): 130 nM

Compound: CNC(Cc1ccccc1N)c1cccs1.Cl (stereo not given)
- ED50 (Mus musculus): > 60 mg/kg

Compound: Cc1ccsc1C(Cc1ccccc1N)N(C)C (stereo not given)
- ED50 (Mus musculus): > 60 mg/kg
- IC50 (Glutamate NMDA receptor): 370 nM
